# Test results taken from ChEMBL document CHEMBL1138520, “Molecular and conformational determinants of pituitary adenylate cyclase-activating polypeptide (PACAP) for activation of the PAC1 receptor” (J Med Chem, 2009).
# Target: T1, Pituitary adenylate cyclase-activating polypeptide type I receptor (Homo sapiens, UniProt P41586)
# Test: Displacement of [125I]Ac-PACAP27 from human recombinant PAC1 receptor expressed in CHO cells by gamma- counter
# Type: cell-based
# Target sequence in this assay (P41586 whole entry): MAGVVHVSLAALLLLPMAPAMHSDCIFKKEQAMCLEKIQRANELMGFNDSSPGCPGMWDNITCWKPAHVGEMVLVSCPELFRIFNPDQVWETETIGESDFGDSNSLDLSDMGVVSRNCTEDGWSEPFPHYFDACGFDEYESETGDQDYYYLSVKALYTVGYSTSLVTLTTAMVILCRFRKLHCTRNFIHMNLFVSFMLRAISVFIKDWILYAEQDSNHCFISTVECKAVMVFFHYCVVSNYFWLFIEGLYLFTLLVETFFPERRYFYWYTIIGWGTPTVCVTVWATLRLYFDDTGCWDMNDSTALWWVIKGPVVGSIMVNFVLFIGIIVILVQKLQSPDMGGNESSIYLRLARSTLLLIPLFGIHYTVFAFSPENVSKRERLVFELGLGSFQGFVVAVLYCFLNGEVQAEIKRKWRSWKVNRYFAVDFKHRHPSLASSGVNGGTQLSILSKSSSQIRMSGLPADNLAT
row,Compound,IC50
1,CC[C@@H](C)[C@@H](NC(=O)CNC(=O)[C@H](CC(=O)O)NC(=O)[C@H](CO)NC(=O)[C@@H](N)Cc1cnc[nH]1)C(=O)N[C@@H](Cc1ccccc1)C(=O)N[C@H](C(=O)N[C@@H](CC(=O)O)C(=O)N[C@@H](CO)C(=O)N[C@@H](Cc1ccc(O)cc1)C(=O)N[C@@H](CO)C(=O)N[C@@H](CCCNC(=N)N)C(=O)N[C@@H](Cc1ccc(O)cc1)C(=O)N[C@@H](CCCNC(=N)N)C(=O)N[C@@H](CCCCN)C(=O)N[C@@H](CCC(N)=O)C(=O)N[C@@H](CCSC)C(=O)N[C@@H](C)C(=O)N[C@H](C(=O)N[C@@H](CCCCN)C(=O)N[C@@H](CCCCN)C(=O)N[C@@H](Cc1ccc(O)cc1)C(=O)N[C@@H](CC(C)C)C(=O)N[C@@H](C)C(=O)N[C@@H](C)C(=O)N[C@H](C(=O)N[C@@H](CC(C)C)C(=O)NCC(=O)N[C@@H](CCCCN)C(=O)N[C@@H](CCCNC(=N)N)C(=O)N[C@@H](Cc1ccc(O)cc1)C(=O)N[C@@H](CCCCN)C(=O)N[C@@H](CCC(N)=O)C(=O)N[C@@H](CCCNC(=N)N)C(=O)N[C@H](C(=O)N[C@@H](CCCCN)C(=O)N[C@@H](CC(N)=O)C(=O)N[C@@H](CCCCN)C(N)=O)C(C)C)C(C)C)C(C)C)[C@@H](C)O,122 nM

# Target: T1, Pituitary adenylate cyclase-activating polypeptide type I receptor
# Test: Agonist activity at human recombinant PAC1 receptor expressed in CHO cells assessed as PACAP38-induced calcium mobilization by FLIPR assay relative to PACAP38
# Type: functional, cell-based
# Outline: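 CHO cells stably expressing recombinant human PAC1, plated 24 h before assay, loaded with fluo-4 AM for 60 min at 37 °C in the dark, then rinsed into HBSS for 15 min at 37 °C. Peptide was added 18 s into a 150 s read (ex 480/em 525 nm), at final concentrations of 1 × 10-12 to 1 × 10^-5 M. Response was normalised to 1 × 10^-5 M PACAP38 on each plate. EC50 and efficacy came from nonlinear regression; 4-10 independent assays in duplicate.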
# Target sequence in this assay (P41586 21-468 limits assumed): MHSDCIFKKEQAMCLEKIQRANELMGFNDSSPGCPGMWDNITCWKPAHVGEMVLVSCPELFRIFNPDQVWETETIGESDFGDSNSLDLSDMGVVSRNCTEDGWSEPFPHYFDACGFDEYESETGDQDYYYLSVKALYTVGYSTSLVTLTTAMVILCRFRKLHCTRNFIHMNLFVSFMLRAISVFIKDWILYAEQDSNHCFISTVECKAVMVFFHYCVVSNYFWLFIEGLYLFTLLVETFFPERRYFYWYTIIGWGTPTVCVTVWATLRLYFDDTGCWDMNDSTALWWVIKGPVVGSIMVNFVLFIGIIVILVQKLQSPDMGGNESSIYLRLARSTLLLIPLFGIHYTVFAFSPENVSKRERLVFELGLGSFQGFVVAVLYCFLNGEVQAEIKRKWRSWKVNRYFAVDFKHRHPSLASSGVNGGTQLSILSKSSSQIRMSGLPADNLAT
row,Compound,Emax
1,CC[C@H](C)[C@H](NC(=O)CNC(=O)[C@H](CC(=O)O)NC(=O)[C@H](CO)NC(=O)[C@@H](N)Cc1cncn1C)C(=O)N[C@@H](Cc1ccccc1)C(=O)N[C@H](C(=O)N[C@@H](CC(=O)O)C(=O)N[C@@H](CO)C(=O)N[C@@H](Cc1ccc(O)cc1)C(=O)N[C@@H](CO)C(=O)N[C@@H](CCCNC(=N)N)C(=O)N[C@@H](Cc1ccc(O)cc1)C(=O)N[C@@H](CCCNC(=N)N)C(=O)N[C@@H](CCCCN)C(=O)N[C@@H](CCC(N)=O)C(=O)N[C@@H](CCSC)C(=O)N[C@@H](C)C(=O)N[C@H](C(=O)N[C@@H](CCCCN)C(=O)N[C@@H](CCCCN)C(=O)N[C@@H](Cc1ccc(O)cc1)C(=O)N[C@@H](CC(C)C)C(=O)N[C@@H](C)C(=O)N[C@@H](C)C(=O)N[C@H](C(=O)N[C@@H](CC(C)C)C(=O)NCC(=O)N[C@@H](CCCCN)C(=O)N[C@@H](CCCNC(=N)N)C(=O)N[C@@H](Cc1ccc(O)cc1)C(=O)N[C@@H](CCCCN)C(=O)N[C@@H](CCC(N)=O)C(=O)N[C@@H](CCCNC(=N)N)C(=O)N[C@H](C(=O)N[C@@H](CCCCN)C(=O)N[C@@H](CC(N)=O)C(=O)N[C@@H](CCCCN)C(N)=O)C(C)C)C(C)C)C(C)C)[C@@H](C)O,87.6%
2,CC[C@H](C)[C@H](NC(=O)CNC(=O)[C@H](CC(=O)O)NC(=O)[C@H](CO)NC(=O)[C@@H](N)Cc1cn(C)cn1)C(=O)N[C@@H](Cc1ccccc1)C(=O)N[C@H](C(=O)N[C@@H](CC(=O)O)C(=O)N[C@@H](CO)C(=O)N[C@@H](Cc1ccc(O)cc1)C(=O)N[C@@H](CO)C(=O)N[C@@H](CCCNC(=N)N)C(=O)N[C@@H](Cc1ccc(O)cc1)C(=O)N[C@@H](CCCNC(=N)N)C(=O)N[C@@H](CCCCN)C(=O)N[C@@H](CCC(N)=O)C(=O)N[C@@H](CCSC)C(=O)N[C@@H](C)C(=O)N[C@H](C(=O)N[C@@H](CCCCN)C(=O)N[C@@H](CCCCN)C(=O)N[C@@H](Cc1ccc(O)cc1)C(=O)N[C@@H](CC(C)C)C(=O)N[C@@H](C)C(=O)N[C@@H](C)C(=O)N[C@H](C(=O)N[C@@H](CC(C)C)C(N)=O)C(C)C)C(C)C)[C@@H](C)O,31.9%
3,CC[C@H](C)[C@H](NC(=O)CNC(=O)[C@H](CC(=O)O)NC(=O)[C@H](CO)NC(=O)[C@@H](N)Cc1cnc[nH]1)C(=O)N[C@@H](Cc1ccccc1)C(=O)N[C@H](C(=O)N[C@@H](CC(=O)O)C(=O)N[C@@H](CO)C(=O)N[C@@H](Cc1ccc(O)cc1)C(=O)N[C@@H](CO)C(=O)N[C@@H](CCCNC(=N)N)C(=O)N[C@@H](Cc1ccc(O)cc1)C(=O)N[C@@H](CCCNC(=N)N)C(=O)N[C@@H](CCCCN)C(=O)N[C@@H](CCC(N)=O)C(=O)N[C@@H](CCSC)C(=O)N[C@@H](C)C(=O)N[C@H](C(=O)N[C@@H](CCCCN)C(=O)N[C@@H](CCCCN)C(=O)N[C@@H](Cc1ccc(O)cc1)C(=O)N[C@@H](CC(C)C)C(=O)N[C@@H](C)C(=O)N[C@@H](C)C(=O)N[C@H](C(=O)N[C@@H](CC(C)C)C(=O)NCC(=O)N[C@@H](CCCCN)C(=O)N[C@@H](CCCNC(=N)N)C(=O)N[C@@H](Cc1ccc(O)cc1)C(=O)N[C@@H](CCCCN)C(=O)N[C@@H](CCC(N)=O)C(=O)N[C@@H](CCCNC(=N)N)C(=O)N[C@H](C(=O)N[C@@H](CCCCN)C(=O)N[C@@H](CC(N)=O)C(=O)N[C@@H](CCCCN)C(N)=O)C(C)C)C(C)C)C(C)C)[C@@H](C)O,100%
4,CC[C@H](C)[C@H](NC(=O)CNC(=O)[C@H](CC(=O)O)NC(=O)[C@H](CO)NC(=O)[C@@H](N)Cc1cn(C)cn1)C(=O)N[C@@H](Cc1ccccc1)C(=O)N[C@H](C(=O)N[C@@H](CC(=O)O)C(=O)N[C@@H](CO)C(=O)N[C@@H](Cc1ccc(O)cc1)C(=O)N[C@@H](CO)C(=O)N[C@@H](CCCNC(=N)N)C(=O)N[C@@H](Cc1ccc(O)cc1)C(=O)N[C@@H](CCCNC(=N)N)C(=O)N[C@@H](CCCCN)C(=O)N[C@@H](CCC(N)=O)C(=O)N[C@@H](CCSC)C(=O)N[C@@H](C)C(=O)N[C@H](C(=O)N[C@@H](CCCCN)C(=O)N[C@@H](CCCCN)C(=O)N[C@@H](Cc1ccc(O)cc1)C(=O)N[C@@H](CC(C)C)C(=O)N[C@@H](C)C(=O)N[C@@H](C)C(=O)N[C@H](C(=O)N[C@@H](CC(C)C)C(=O)NCC(=O)N[C@@H](CCCCN)C(=O)N[C@@H](CCCNC(=N)N)C(=O)N[C@@H](Cc1ccc(O)cc1)C(=O)N[C@@H](CCCCN)C(=O)N[C@@H](CCC(N)=O)C(=O)N[C@@H](CCCNC(=N)N)C(=O)N[C@H](C(=O)N[C@@H](CCCCN)C(=O)N[C@@H](CC(N)=O)C(=O)N[C@@H](CCCCN)C(N)=O)C(C)C)C(C)C)C(C)C)[C@@H](C)O,18.2%
5,CC[C@H](C)[C@@H](NC(=O)CNC(=O)[C@H](CC(=O)O)NC(=O)[C@H](CO)NC(=O)[C@@H](N)Cc1cnc[nH]1)C(=O)N[C@@H](Cc1ccccc1)C(=O)N[C@H](C(=O)N[C@@H](CC(=O)O)C(=O)N[C@@H](CO)C(=O)N[C@@H](Cc1ccc(O)cc1)C(=O)N[C@@H](CO)C(=O)N[C@@H](CCCNC(=N)N)C(=O)N[C@@H](Cc1ccc(O)cc1)C(=O)N[C@@H](CCCNC(=N)N)C(=O)N[C@@H](CCCCN)C(=O)N[C@@H](CCC(N)=O)C(=O)N[C@@H](CCSC)C(=O)N[C@@H](C)C(=O)N[C@H](C(=O)N[C@@H](CCCCN)C(=O)N[C@@H](CCCCN)C(=O)N[C@@H](Cc1ccc(O)cc1)C(=O)N[C@@H](CC(C)C)C(=O)N[C@@H](C)C(=O)N[C@@H](C)C(=O)N[C@H](C(=O)N[C@@H](CC(C)C)C(=O)NCC(=O)N[C@@H](CCCCN)C(=O)N[C@@H](CCCNC(=N)N)C(=O)N[C@@H](Cc1ccc(O)cc1)C(=O)N[C@@H](CCCCN)C(=O)N[C@@H](CCC(N)=O)C(=O)N[C@@H](CCCNC(=N)N)C(=O)N[C@H](C(=O)N[C@@H](CCCCN)C(=O)N[C@@H](CC(N)=O)C(=O)N[C@@H](CCCCN)C(N)=O)C(C)C)C(C)C)C(C)C)[C@@H](C)O,76.2%
6,CC[C@H](C)[C@H](NC(=O)CNC(=O)[C@H](CC(=O)O)NC(=O)[C@H](CO)NC(=O)[C@H](Cc1cnc[nH]1)NC(C)=O)C(=O)N[C@@H](Cc1ccccc1)C(=O)N[C@H](C(=O)N[C@@H](CC(=O)O)C(=O)N[C@@H](CO)C(=O)N[C@@H](Cc1ccc(O)cc1)C(=O)N[C@@H](CO)C(=O)N[C@@H](CCCNC(=N)N)C(=O)N[C@@H](Cc1ccc(O)cc1)C(=O)N[C@@H](CCCNC(=N)N)C(=O)N[C@@H](CCCCN)C(=O)N[C@@H](CCC(N)=O)C(=O)N[C@@H](CCSC)C(=O)N[C@@H](C)C(=O)N[C@H](C(=O)N[C@@H](CCCCN)C(=O)N[C@@H](CCCCN)C(=O)N[C@@H](Cc1ccc(O)cc1)C(=O)N[C@@H](CC(C)C)C(=O)N[C@@H](C)C(=O)N[C@@H](C)C(=O)N[C@H](C(=O)N[C@@H](CC(C)C)C(=O)NCC(=O)N[C@@H](CCCCN)C(=O)N[C@@H](CCCNC(=N)N)C(=O)N[C@@H](Cc1ccc(O)cc1)C(=O)N[C@@H](CCCCN)C(=O)N[C@@H](CCC(N)=O)C(=O)N[C@@H](CCCNC(=N)N)C(=O)N[C@H](C(=O)N[C@@H](CCCCN)C(=O)N[C@@H](CC(N)=O)C(=O)N[C@@H](CCCCN)C(N)=O)C(C)C)C(C)C)C(C)C)[C@@H](C)O,91.1%
7,CC[C@H](C)[C@H](NC(=O)CNC(=O)[C@H](CC(=O)O)NC(=O)[C@H](CO)NC(=O)[C@@H](N)Cc1cnc[nH]1)C(=O)N[C@@H](Cc1ccccc1)C(=O)N[C@@H](C(=O)N[C@@H](CC(=O)O)C(=O)N[C@@H](CO)C(=O)N[C@@H](Cc1ccc(O)cc1)C(=O)N[C@@H](CO)C(=O)N[C@@H](CCCNC(=N)N)C(=O)N[C@@H](Cc1ccc(O)cc1)C(=O)N[C@@H](CCCNC(=N)N)C(=O)N[C@@H](CCCCN)C(=O)N[C@@H](CCC(N)=O)C(=O)N[C@@H](CCSC)C(=O)N[C@@H](C)C(=O)N[C@H](C(=O)N[C@@H](CCCCN)C(=O)N[C@@H](CCCCN)C(=O)N[C@@H](Cc1ccc(O)cc1)C(=O)N[C@@H](CC(C)C)C(=O)N[C@@H](C)C(=O)N[C@@H](C)C(=O)N[C@H](C(=O)N[C@@H](CC(C)C)C(=O)NCC(=O)N[C@@H](CCCCN)C(=O)N[C@@H](CCCNC(=N)N)C(=O)N[C@@H](Cc1ccc(O)cc1)C(=O)N[C@@H](CCCCN)C(=O)N[C@@H](CCC(N)=O)C(=O)N[C@@H](CCCNC(=N)N)C(=O)N[C@H](C(=O)N[C@@H](CCCCN)C(=O)N[C@@H](CC(N)=O)C(=O)N[C@@H](CCCCN)C(N)=O)C(C)C)C(C)C)C(C)C)[C@@H](C)O,63.3%
